This note sets out measurements from PubChem BioAssay.

A short description of assay [1]: thallium flux activation in parental CHO cells, counter-screen for KCNQ1 potentiator project (AID 493006;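 active = duplicate-averaged activation above buffer control mean plus 5 SD of those controls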;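 as to activation: fluorescence ratio of max minus min over baseline after K+ and Tl+ depolarization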). As to conditions: parental CHO-K1 cells, FluxOR thallium flux, at 10 µM; hits give high values. An outline of the steps: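 Material: untransfected host CHO-K1 cells with FluxOR thallium dye. Timing: overnight 37 °C plating, 90 min RT dye, 20 min compound. Detection: kinetic FluxOR fluorescence, 10 s baseline, 110 s after stimulus. Read-out basis: max-minus-min fluorescence over baseline, percent of buffer-to-R-L3 span. Replicates: duplicate wells per compound, percent values averaged.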

For assay [2], the target named is Potassium voltage-gated channel subfamily KQT member 1 (Homo sapiens) (UniProt P51787). The assay is described as follows: KCNQ1 potassium channel potentiators, confirmation, FluxOR thallium flux, CHO cells, duplicates (AID 493007).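 As to outcome: cells depolarized by a potassium plus thallium sulfate stimulus after compound.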 To be noted: KCNQ1 cell line, FluxOR thallium flux fluorescence, at 10 µM; hits give high values, % of reference activator effect, buffer zero. An outline of the steps: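 Test system – KCNQ1-expressing CHO cell line · Incubation – FluxOR dye loading 90 min, compound exposure 20 min, room temperature · Detection – FluxOR Tl+ flux fluorescence, 10 s baseline plus 110 s recording · Controls – buffer-only wells as 0% and R-L3 activator as 100%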
Sequence of Potassium voltage-gated channel subfamily KQT member 1 (Homo sapiens) (P51787 whole entry, looked up): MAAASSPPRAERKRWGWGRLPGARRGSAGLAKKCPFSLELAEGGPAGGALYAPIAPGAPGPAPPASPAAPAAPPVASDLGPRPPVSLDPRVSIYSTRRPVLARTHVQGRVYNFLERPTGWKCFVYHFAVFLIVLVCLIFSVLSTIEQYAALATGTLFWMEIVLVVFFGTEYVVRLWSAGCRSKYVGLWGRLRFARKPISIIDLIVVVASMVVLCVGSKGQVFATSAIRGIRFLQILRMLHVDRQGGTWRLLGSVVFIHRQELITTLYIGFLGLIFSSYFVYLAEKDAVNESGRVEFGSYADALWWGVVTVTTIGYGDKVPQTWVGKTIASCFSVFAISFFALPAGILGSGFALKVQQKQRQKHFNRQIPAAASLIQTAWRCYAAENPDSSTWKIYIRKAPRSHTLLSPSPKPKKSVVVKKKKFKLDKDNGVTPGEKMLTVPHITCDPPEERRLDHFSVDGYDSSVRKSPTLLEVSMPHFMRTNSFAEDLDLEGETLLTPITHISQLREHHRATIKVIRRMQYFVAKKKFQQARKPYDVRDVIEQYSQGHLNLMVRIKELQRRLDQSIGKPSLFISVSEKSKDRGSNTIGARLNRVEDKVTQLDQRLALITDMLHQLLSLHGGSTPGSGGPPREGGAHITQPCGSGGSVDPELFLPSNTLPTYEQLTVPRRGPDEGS

The target of assay [3] is Potassium voltage-gated channel subfamily KQT member 2 (Rattus norvegicus) (UniProt O88943). Put plainly: rat KCNQ2 channel potentiation, selectivity assay for KCNQ1 potentiator project, KCNQ2-CHO-K1 cells (AID 493009;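 active = mean duplicate potentiation above the buffer control mean plus 5 SD of buffer wells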;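 also: assay conditions were tuned for KCNQ1 rather than KCNQ2 modulators; signal is max minus min fluorescence divided by baseline after thallium stimulus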). As to conditions: FluxOR thallium flux fluorescence, at 10 µM; hits give high values, scaled: buffer 0, activator control 100.
Sequence of Potassium voltage-gated channel subfamily KQT member 2 (Rattus norvegicus) (O88943 whole entry, looked up): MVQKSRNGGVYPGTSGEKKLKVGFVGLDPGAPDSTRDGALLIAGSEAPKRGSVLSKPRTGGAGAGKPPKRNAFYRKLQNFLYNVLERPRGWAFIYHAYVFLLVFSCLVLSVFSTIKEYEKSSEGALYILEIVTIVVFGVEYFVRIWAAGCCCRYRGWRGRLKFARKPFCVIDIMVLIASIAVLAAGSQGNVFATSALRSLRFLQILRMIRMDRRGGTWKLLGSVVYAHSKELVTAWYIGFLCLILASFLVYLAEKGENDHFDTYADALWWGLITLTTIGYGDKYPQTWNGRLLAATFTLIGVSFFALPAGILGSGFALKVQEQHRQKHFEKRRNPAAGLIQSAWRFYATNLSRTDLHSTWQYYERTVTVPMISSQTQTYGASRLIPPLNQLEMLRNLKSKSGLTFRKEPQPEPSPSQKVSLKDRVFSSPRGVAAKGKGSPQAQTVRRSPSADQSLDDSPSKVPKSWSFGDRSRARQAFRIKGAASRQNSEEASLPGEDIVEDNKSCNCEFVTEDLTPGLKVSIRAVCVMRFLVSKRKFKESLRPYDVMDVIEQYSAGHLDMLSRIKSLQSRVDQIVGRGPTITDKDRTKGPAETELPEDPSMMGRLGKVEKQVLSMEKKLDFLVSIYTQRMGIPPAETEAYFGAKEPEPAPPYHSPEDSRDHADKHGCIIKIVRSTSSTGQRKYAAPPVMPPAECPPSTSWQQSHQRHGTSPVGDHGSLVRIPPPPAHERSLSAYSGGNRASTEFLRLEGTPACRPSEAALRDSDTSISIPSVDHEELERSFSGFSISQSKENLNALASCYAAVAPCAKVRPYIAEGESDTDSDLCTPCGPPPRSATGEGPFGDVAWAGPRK
The target in assay [4] is Potassium voltage-gated channel subfamily KQT member 1 (Homo sapiens) (UniProt P51787). Put plainly: KCNQ1 channel current potentiators, confirmation, orthogonal assay for KCNQ1 potentiator project, IonWorks patch clamp, KCNQ1-CHO cells (AID 493184;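 active = current rise at least 3 SD above the untreated control mean in each of two repeat wells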). To be noted: automated patch clamp current, at 10 µM; hits give high values. The gist of the method: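 Read-out: Percent current increase versus pre-compound level | Assay system: CHO cells carrying KCNQ1 | Measured by: Automated perforated-patch electrophysiology | Medium: External bath solution at pH 7.4 | Dosing: One dose, 10 µM final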
Background: In patch-clamp work, channel activity is measured electrically.

Active and inactive are the calls of the source.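 The calls were made as follows, unless noted: active = potentiation averaged over duplicate wells exceeding buffer-only control mean by more than 3 SD; inactive = the rest.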

With `CC(=O)c1c(C)[nH]c(-c2ccccc2)nc1=S`, the activation in assay [1] was 151% (active). For the same compound, the potentiation in assay [2] is 40% (active); in assay [3] it was 178% (active). For the same compound, the result in assay [4] was inactive.
With `C/C(=N\NC(=O)C(C)Sc1ccccc1)c1ccc([N+](=O)[O-])cc1` (stereo not given), the result in assay [1], in assay [2], in assay [3] and in assay [4] was inactive.
In the case of `Cc1onc(-c2ccccc2)c1C(=O)NC(=S)Nc1sc2c(c1C#N)CCC(C)C2` (stereo not given), the activation in assay [1] was 145% (active). For the same compound, the results for the potentiation in assay [2] and in assay [3] were 28% (active) and 142% (active), respectively. Moreover, the outcome in assay [4] was inactive.
For `O=C(Nc1cccc2cccnc12)c1ccc(Br)o1`, the result in assay [1], in assay [2], in assay [3] and in assay [4] was inactive.
Consider `CCc1nccn1S(=O)(=O)c1ccc2ccc(C)cc2c1`, for which the outcome in assay [1], in assay [2], in assay [3] and in assay [4] was inactive.
For `CCOC(=O)CN1C(=O)N(CC)C(C)=C(C(=O)OC)[C@@H]1c1ccccc1`, the result in assay [1], in assay [2], in assay [3] and in assay [4] was inactive.
Turning to `COc1ccc(OC)c(S(=O)(=O)CC(O)CS(=O)(=O)c2ccccc2)c1` (stereo not given), the outcome in assay [1], in assay [2], in assay [3] and in assay [4] was inactive.
Consider `CSC(=S)N/N=C/c1ccccc1`, for which the activation in assay [1] was 245% (active). In addition, the potentiation was 48.5% (active) in assay [2] and 226% (active) in assay [3]. Moreover, in assay [4], the result was inactive.
For the compound `CC(Oc1ccc(Br)cc1)C(=O)Nc1ccc(S(=O)(=O)N(C)C2CCN(C)CC2)cc1` (stereo not given), the activation in assay [1] is 626% (active). In addition, the potentiation in assay [2] was 190% (active); in assay [3] it was 570% (active). In addition, in assay [4], the outcome was inactive.
Take `O=C(O)CCC(=O)Nc1ccc(-c2nc3ccc(C(=O)c4ccccc4)cc3[nH]2)cc1`: the outcome in assay [1], in assay [2], in assay [3] and in assay [4] was inactive.
As to `Cc1ccc2sc(N(CCCN(C)C)C(=O)CCS(=O)(=O)c3ccccc3)nc2c1C`, the outcome in assay [1], in assay [2], in assay [3] and in assay [4] was inactive.
Regarding `O=C(/C=C/c1ccco1)NC(=S)Nc1ccccc1O`, the outcome in assay [1], in assay [2], in assay [3] and in assay [4] was inactive.
For `Cc1cc(C)cc(OCC(O)Cn2nc(C)cc2C)c1` (stereo not given), the result in assay [1], in assay [2], in assay [3] and in assay [4] was inactive.
For `CCCCOC(=S)NC(=O)c1sc2ccccc2c1Cl`, in assay [1], the activation is 448% (active). In addition, the potentiation in assay [2] is 206% (active); in assay [3], 365% (active). For the same compound, the outcome in assay [4] was inactive.
Turning to `CC(/C=C1\SC(=S)N(c2ccc(C(=O)O)cc2)C1=O)=C\c1ccccc1`, the outcome in assay [1], in assay [2], in assay [3] and in assay [4] was inactive.
Turning to `CCc1cc2c(=O)[nH]c(-c3ccccn3)nc2s1`, the result in assay [1] and in assay [4] was inactive. The potentiation in assay [2] is 26% (active); in assay [3], 226% (active).
For `O=C(O)CCSc1ncnc2sc(-c3ccccc3)cc12`, the activation in assay [1] is 180% (active). Further, the potentiation was 89.5% (active) in assay [2] and 220% (active) in assay [3]. Further, the result in assay [4] was inactive.
With `C/C(=N\NC(=O)C(=O)Nc1cccc(C(F)(F)F)c1)c1ccc(Cl)s1`, the result in assay [1], in assay [2], in assay [3] and in assay [4] was inactive.
On to `CCC1CCCCN1S(=O)(=O)c1ccc(NC(=O)c2cccnc2)cc1` (stereo not given), for which the result in assay [1], in assay [2], in assay [3] and in assay [4] was inactive.
Consider `CCOC(=O)c1sc(C)nc1C1CCN(C(=O)OCC)CC1`, for which the result in assay [1], in assay [2], in assay [3] and in assay [4] was inactive.
As for `CC(=O)NC(CC(=O)O)C(=O)O` (stereo not given), the result in assay [1], in assay [2], in assay [3] and in assay [4] was inactive.
As for `O=C(NNC(=O)c1ccc2ccccc2c1O)c1cccs1`, the result in assay [1], in assay [2], in assay [3] and in assay [4] was inactive.
Consider `CCOC(=O)c1cccc(C(=O)Nc2nc3ccc(OC)cc3s2)n1`, for which the outcome in assay [1], in assay [2], in assay [3] and in assay [4] was inactive.
As to `COC(=O)c1sc(NC(=S)NC(=O)c2ccccc2C)nc1C`, in assay [1], the activation was 187% (active). Besides, the potentiation was 50% (active) in assay [2] and 204% (active) in assay [3]. Also, the result in assay [4] was inactive.
Take `CCCn1nnnc1SCC(=O)c1ccc2c(c1)OCCO2`: the result in assay [1], in assay [2], in assay [3] and in assay [4] was inactive.
For `CC(C)CN=Cc1c(O)c([N+](=O)[O-])cc2oc3c(c12)CCCC3`, the result in assay [1], in assay [2], in assay [3] and in assay [4] was inactive.
`COc1ccc(C(=O)c2cc([N+](=O)[O-])ccc2N2CCOCC2)cc1`: the result in assay [1], in assay [2], in assay [3] and in assay [4] was inactive.
On to `CCOC(=O)c1ccccc1NC(=O)CSc1nc2ccccc2n1CC(=O)N1CCCC1`, for which the result in assay [1], in assay [2], in assay [3] and in assay [4] was inactive.
In the case of `COc1ccc(CCNC(=O)CC(=O)N/N=C/c2ccc(Br)cc2)cc1OC`, the outcome in assay [1], in assay [2], in assay [3] and in assay [4] was inactive.
Turning to `Cc1ccc(O)c(C(=O)CC(=O)c2ccc(Cl)cc2)c1`, the result in assay [1], in assay [2], in assay [3] and in assay [4] was inactive.
